What was measured:
Format in all cases: functional
[1] = system: NCI-H460; assay: Anticancer activity against human NCI-H460 cells assessed as cell growth at 100 uM after 48 hrs by sulforhodamine B assay; details: NCI-H460, 48 h, read-out: Activity
[2] = system: MCF7; assay: Anticancer activity against human MCF7 cells assessed as cell growth at 100 uM after 48 hrs by sulforhodamine B assay; details: MCF7, 48 h, read-out: Activity
[3] = system: K562; assay: Growth inhibition of human K562 cells after 48 hrs by sulforhodamine B assay; details: K562, 48 h
Summary of the method: (§1)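 NCI 60-human-tumor-cell-line panel, with compounds tested over a 5-log dose range. Values are taken from dose-response curves as log10 molar concentrations: GI50 is 50% net growth inhibition, TGI is total growth inhibition, and LC50 is 50% net cell death.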

[4] = system: A549; assay: Growth inhibition of human A549 cells after 48 hrs by sulforhodamine B assay; details: A549, 48 h; summary of the method: as §1
[5] = system: NCI-H322M; assay: Growth inhibition of human NCI-H322M cells after 48 hrs by sulforhodamine B assay; summary of the method: as §1
[6] = system: NCI-H522; assay: Growth inhibition of human NCI-H522 cells after 48 hrs by sulforhodamine B assay; details: NCI-H522, 48 h; summary of the method: as §1
[7] = system: COLO 205; assay: Growth inhibition of human COLO205 cells after 48 hrs by sulforhodamine B assay; details: COLO 205, 48 h; summary of the method: as §1
[8] = system: HCT-116; assay: Growth inhibition of human HCT116 cells after 48 hrs by sulforhodamine B assay; details: HCT-116, 48 h; summary of the method: as §1
[9] = system: SW-620; assay: Growth inhibition of human SW620 cells after 48 hrs by sulforhodamine B assay; details: SW-620, 48 h
Summary of the method: (§2)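 Run in the NCI 60-human-tumour-cell-line panel, tested over a 5-log dose range. Dose–response curves gave three values per cell line, each as a log10 molar concentration: GI50 (50% inhibition of net cell growth), TGI (total inhibition of net growth) and LC50 (50% net cell death). The mean graph midpoint is the arithmetic mean over all lines, with insensitive lines entered at the highest concentration tested.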

[10] = system: SF-268; assay: Growth inhibition of human SF268 cells after 48 hrs by sulforhodamine B assay; details: SF-268, 48 h; summary of the method: as §1
[11] = system: SF-295; assay: Growth inhibition of human SF295 cells after 48 hrs by sulforhodamine B assay; details: SF-295, 48 h; summary of the method: as §1
[12] = system: U-251; assay: Growth inhibition of human U251 cells after 48 hrs by sulforhodamine B assay; details: U-251, 48 h; summary of the method: as §2
[13] = system: LOX IMVI; assay: Growth inhibition of human LOXIMVI cells after 48 hrs by sulforhodamine B assay; summary of the method: as §1
[14] = system: M14; assay: Growth inhibition of human M14 cells after 48 hrs by sulforhodamine B assay; details: M14, 48 h; summary of the method: as §1
[15] = system: SK-MEL-28; assay: Growth inhibition of human SK-MEL-28 cells after 48 hrs by sulforhodamine B assay; details: SK-MEL-28, 48 h; summary of the method: as §1
[16] = system: SK-MEL-5; assay: Growth inhibition of human SK-MEL-5 cells after 48 hrs by sulforhodamine B assay; details: SK-MEL-5, 48 h; summary of the method: as §1
[17] = system: IGROV-1; assay: Growth inhibition of human IGROV1 cells after 48 hrs by sulforhodamine B assay; details: IGROV-1, 48 h; summary of the method: as §1
[18] = system: OVCAR-4; assay: Growth inhibition of human OVCAR4 cells after 48 hrs by sulforhodamine B assay; details: OVCAR-4, 48 h; summary of the method: as §1
[19] = system: OVCAR-5; assay: Growth inhibition of human OVCAR5 cells after 48 hrs by sulforhodamine B assay; details: OVCAR-5, 48 h; summary of the method: as §1
[20] = system: OVCAR-8; assay: Growth inhibition of human OVCAR8 cells after 48 hrs by sulforhodamine B assay; details: OVCAR-8, 48 h; summary of the method: as §1
[21] = system: 786-0; assay: Growth inhibition of human 786-0 cells after 48 hrs by sulforhodamine B assay; details: 786-0, 48 h; summary of the method: as §1
[22] = system: CAKI-1; assay: Growth inhibition of human Caki1 cells after 48 hrs by sulforhodamine B assay; details: CAKI-1, 48 h; summary of the method: as §1
[23] = system: RXF 393; assay: Growth inhibition of human RXF393 cells after 48 hrs by sulforhodamine B assay; details: RXF 393, 48 h; summary of the method: as §1
[24] = system: TK-10; assay: Growth inhibition of human TK10 cells after 48 hrs by sulforhodamine B assay; details: TK-10, 48 h; summary of the method: as §2
[25] = system: PC-3; assay: Growth inhibition of human PC3 cells after 48 hrs by sulforhodamine B assay; details: PC-3, 48 h; summary of the method: as §1
[26] = system: DU-145; assay: Growth inhibition of human DU145 cells after 48 hrs by sulforhodamine B assay; details: DU-145, 48 h; summary of the method: as §1
[27] = system: NCI/ADR-RES; assay: Growth inhibition of human NCI/ADR-RES cells after 48 hrs by sulforhodamine B assay; summary of the method: as §1
[28] = system: MDA-MB-231; assay: Growth inhibition of human MDA-MB-231 cells after 48 hrs by sulforhodamine B assay; details: MDA-MB-231, 48 h; summary of the method: as §1
[29] = Growth inhibition of human Hs 578T cells after 48 hrs by sulforhodamine B assay; summary of the method: as §1
[30] = system: MDA-MB-435; assay: Growth inhibition of human MDA-MB-435 cells after 48 hrs by sulforhodamine B assay; details: MDA-MB-435, 48 h; summary of the method: as §1
[31] = read-out: pLC50 (the source's name) (converted)

`COc1ccc(Sc2nc3cc(N)cc(N)c3nc2-c2ccccc2)cc1` gave a growth at 100 µM [1] of 0%, a growth at 100 µM [2] of 8% and a GI50 [3] of 9.77 µM. The LC50 [3] was over 100 µM, the TGI ([3]; read-out: pTGI (converted)) was over 100 µM and the GI50 [4] was 42.7 µM. It also gave an LC50 [4] of over 100 µM, a TGI ([4]; read-out: pTGI (converted)) of over 100 µM and a GI50 [5] of 35.5 µM. It also gave an LC50 [5] of over 100 µM, a TGI ([5]; read-out: pTGI (converted)) of over 100 µM and a GI50 [6] of 3.24 µM. It also gave an LC50 [6] of over 100 µM, a TGI ([6]; read-out: pTGI (converted)) of over 100 µM and a GI50 [7] of 19.5 µM. The LC50 (50% net cell kill) [7] was over 100 µM, the TGI ([7]; read-out: pTGI (converted)) was over 100 µM and the GI50 [8] was 14.8 µM. It also gave an LC50 (concentration causing 50% net cell death) [8] of over 100 µM, a TGI ([8]; read-out: pTGI (converted)) of over 100 µM and a GI50 [9] of 26.3 µM. It also gave a CC50 [9, 31] of over 100 µM, a TGI ([9]; read-out: pTGI (converted)) of over 100 µM and a GI50 [10] of over 100 µM. For the same molecule, the LC50 [10] was over 100 µM, the TGI ([10]; read-out: pTGI (converted)) was over 100 µM and the GI50 [11] was over 100 µM. For the same molecule, the LC50 (50% net cell kill) [11] was over 100 µM, the TGI ([11]; read-out: pTGI (converted)) was over 100 µM and the GI50 [12] was over 100 µM. It also gave an LC50 (50% net cell kill) [12] of over 100 µM, a TGI ([12]; read-out: pTGI (converted)) of over 100 µM and a GI50 [13] of 51.3 µM. The LC50 [13] was over 100 µM, the TGI ([13]; read-out: pTGI (converted)) was over 100 µM and the GI50 [14] was over 100 µM. The CC50 [14, 31] was over 100 µM, the TGI ([14]; read-out: pTGI (converted)) was over 100 µM and the GI50 [15] was 24.5 µM. The CC50 [15, 31] was over 100 µM, the TGI ([15]; read-out: pTGI (converted)) was over 100 µM and the GI50 [16] was 24 µM. It also gave a CC50 [16, 31] of over 100 µM, a TGI ([16]; read-out: pTGI (converted)) of over 100 µM and a CC50 [17, 31] of over 100 µM. It also gave a TGI ([17]; read-out: pTGI (converted)) of over 100 µM, a CC50 [18, 31] of over 100 µM and a TGI ([18]; read-out: pTGI (converted)) of over 100 µM. The GI50 [19] was over 100 µM, the CC50 [19, 31] was over 100 µM and the TGI ([19]; read-out: pTGI (converted)) was over 100 µM. For the same molecule, the GI50 [20] was over 100 µM, the CC50 [20, 31] was over 100 µM and the TGI ([20]; read-out: pTGI (converted)) was over 100 µM. The GI50 [21] was 13.2 µM, the CC50 [21, 31] was 70.8 µM and the TGI ([21]; read-out: pTGI (converted)) was 30.2 µM. It also gave a GI50 [22] of 13.2 µM, a CC50 [22, 31] of over 100 µM and a TGI ([22]; read-out: pTGI (converted)) of 52.5 µM. For the same molecule, the GI50 [23] was 3.09 µM, the CC50 [23, 31] was over 100 µM and the TGI ([23]; read-out: pTGI (converted)) was 17 µM. The GI50 [24] was 12.9 µM, the CC50 [24, 31] was 72.4 µM and the TGI ([24]; read-out: pTGI (converted)) was 30.2 µM. For the same molecule, the GI50 [25] was 1.74 µM, the CC50 [25, 31] was 19.1 µM and the TGI ([25]; read-out: pTGI (converted)) was 5.13 µM. The GI50 [26] was 16.2 µM, the CC50 [26, 31] was 69.2 µM and the TGI ([26]; read-out: pTGI (converted)) was 33.1 µM. The GI50 [27] was over 100 µM, the CC50 [27, 31] was over 100 µM and the TGI ([27]; read-out: pTGI (converted)) was over 100 µM. For the same molecule, the GI50 [28] was over 100 µM, the CC50 [28, 31] was over 100 µM and the TGI ([28]; read-out: pTGI (converted)) was over 100 µM. It also gave a GI50 [29] of over 100 µM, a CC50 [29, 31] of over 100 µM and a TGI ([29]; read-out: pTGI (converted)) of over 100 µM. For the same molecule, the GI50 [30] was over 100 µM, the CC50 [30, 31] was over 100 µM and the TGI ([30]; read-out: pTGI (converted)) was over 100 µM.

Reference: ChEMBL document CHEMBL1137710, “Synthesis and in vitro antitumor activity of new quinoxaline derivatives” (2009)
